The source of these data is ChEMBL document CHEMBL1134413, “Effect of N-alkyl and N-alkenyl substituents in noroxymorphindole, 17-substituted-6,7-dehydro-4,5alpha-epoxy-3,14-dihydroxy-6,7:2',3'-indolomorphinans, on opioid receptor affinity, selectivity, and efficacy” (J Med Chem, 2001).

In test [1] the target is T1, Mu-type opioid receptor (Rattus norvegicus, UniProt P33535). The test can be described thus: Displacement of [3H]DAMGO at mu-opioid receptor.
In test [2] the target is T2, Kappa-type opioid receptor (Cavia porcellus, UniProt P41144). The test can be described thus: Displacement of [3H]U-69593 at opioid receptor kappa 1.
For test [3], the target named is T3, Delta-type opioid receptor (Mus musculus, UniProt P32300). The test can be described thus: Displacement of [3H]DADLE at delta-opioid receptor.
Test [4] concerns the target T1, Mu-type opioid receptor. The test can be described thus: Antagonist activity of compound on agonist stimulated [35S]GTP-gamma-S binding on mu-opioid receptor. Format: functional.
Test [5] deals with T2, Kappa-type opioid receptor. The test can be described thus: Antagonist activity of compound on U50,488H stimulated [35S]GTP-gamma-S binding to opioid receptor kappa 1. Format: functional.
For test [6], the target named is T3, Delta-type opioid receptor. The test can be described thus: Antagonist activity of compound on agonist stimulated [35S]GTP-gamma-S binding on delta-opioid receptor. Format: functional.
The species entered for test [7] is Cavia porcellus. The test can be described thus: Antagonist activity of compound in GPI/LMMP tested with PL-017. In kind it is functional. In a few lines: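 Guinea pig ileum longitudinal muscle/myenteric plexus preparation. Antagonism is measured against the μ agonist PL-017 and expressed as Ke (nM). Agonist activity is recorded separately as percent inhibition of contraction height at a single stated concentration.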

The species entered for test [8] is Mus musculus. The test can be described thus: Antagonist activity of compound in mouse vas deferens tested with DPDPE. In kind it is functional. In a few lines:
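Isolated mouse vas deferens. Antagonism is measured against the δ agonist DPDPE and expressed as Ke (nM). Agonist activity is recorded separately as percent inhibition of contraction height at a single stated concentration.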

Test [9] is filed under the species Cavia porcellus. The test can be described thus: Percentage inhibition of contraction height in guinea pig ileum longitudinal muscle myenteric plexus (GPI/LMMP) 1 uM. In kind it is functional. An outline of the steps: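 Agonist effect read in isolated guinea pig ileum longitudinal muscle/myenteric plexus preparation as percent inhibition of contraction height, at one test concentration.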

The species entered for test [10] is Mus musculus. The test can be described thus: Percentage inhibition of contraction height in mouse vas deferens (MVD) at 100 nM. Format: functional. In a few lines: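 Agonist effect read in isolated mouse vas deferens preparation as percent inhibition of contraction height, at one test concentration.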
The target of test [11] is T3, Delta-type opioid receptor. The test can be described thus: Antagonist activity of compound on SNC 80 stimulated [35S]GTP-gamma-S binding to delta-opioid receptor. Format: functional.
The target in test [12] is T1, Mu-type opioid receptor. The test can be described thus: Antagonist activity of compound on DAMGO stimulated [35S]GTP-gamma-S binding to mu-opioid receptor. In kind it is functional.
For test [13], the species on record is Mus musculus. The test can be described thus: Percentage inhibition of contraction height in mouse vas deferens (MVD) at 1 uM. In kind it is functional.

T3 sequence (P32300 whole entry): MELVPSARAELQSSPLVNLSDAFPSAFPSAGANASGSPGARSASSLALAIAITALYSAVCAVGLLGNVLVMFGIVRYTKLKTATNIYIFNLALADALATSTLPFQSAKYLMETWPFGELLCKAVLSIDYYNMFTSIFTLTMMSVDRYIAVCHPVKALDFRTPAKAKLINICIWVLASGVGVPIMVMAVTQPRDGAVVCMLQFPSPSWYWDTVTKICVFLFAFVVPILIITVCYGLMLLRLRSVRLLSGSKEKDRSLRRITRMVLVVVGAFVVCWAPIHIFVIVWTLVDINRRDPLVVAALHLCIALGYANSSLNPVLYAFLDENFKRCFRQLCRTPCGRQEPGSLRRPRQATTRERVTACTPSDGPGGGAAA
T2 sequence (P41144 whole entry): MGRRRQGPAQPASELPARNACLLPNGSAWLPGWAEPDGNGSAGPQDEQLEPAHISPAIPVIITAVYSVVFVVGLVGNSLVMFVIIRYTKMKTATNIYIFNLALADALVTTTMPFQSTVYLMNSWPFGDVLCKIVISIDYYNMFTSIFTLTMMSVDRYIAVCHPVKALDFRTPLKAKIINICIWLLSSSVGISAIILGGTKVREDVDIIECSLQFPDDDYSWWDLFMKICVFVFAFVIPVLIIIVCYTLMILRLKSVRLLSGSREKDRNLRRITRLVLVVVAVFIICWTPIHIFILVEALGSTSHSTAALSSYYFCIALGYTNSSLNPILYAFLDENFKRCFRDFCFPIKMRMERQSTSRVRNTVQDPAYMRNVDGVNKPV
T1 sequence (P33535 whole entry): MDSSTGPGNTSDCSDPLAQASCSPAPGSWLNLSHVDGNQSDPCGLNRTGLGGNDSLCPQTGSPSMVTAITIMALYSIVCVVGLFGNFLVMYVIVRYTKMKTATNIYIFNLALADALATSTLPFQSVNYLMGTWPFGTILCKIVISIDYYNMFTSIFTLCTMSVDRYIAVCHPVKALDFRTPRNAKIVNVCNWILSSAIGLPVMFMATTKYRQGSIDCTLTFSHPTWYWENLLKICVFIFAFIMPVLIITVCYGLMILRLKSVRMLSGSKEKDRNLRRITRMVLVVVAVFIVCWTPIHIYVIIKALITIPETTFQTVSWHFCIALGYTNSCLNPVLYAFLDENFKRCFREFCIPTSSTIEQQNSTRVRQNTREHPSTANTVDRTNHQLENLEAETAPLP

On to `CC(C)CN1CC[C@]23c4c5ccc(O)c4O[C@H]2c2[nH]c4ccccc4c2C[C@@]3(O)[C@H]1C5`, for which the figures for the Ki in test [1], in test [2] and in [3] were 2600 nM, 650 nM and 3.8 nM, respectively.
Regarding `CCCN1CC[C@]23c4c5ccc(O)c4O[C@H]2c2[nH]c4ccccc4c2C[C@@]3(O)[C@H]1C5`, the Ki is 380 nM in test [2] and 2 nM in [3].
As for `CC(C)=CCN1CC[C@]23c4c5ccc(O)c4O[C@H]2c2[nH]c4ccccc4c2C[C@@]3(O)[C@H]1C5`, the values for the Ki in test [1], in test [2] and in test [3] were 2800 nM, 3200 nM and 25 nM, respectively.
On the same counts, the results for `CC(C)N1CC[C@]23c4c5ccc(O)c4O[C@H]2c2[nH]c4ccccc4c2C[C@@]3(O)[C@H]1C5` are more than 6600 nM, 6200 nM and 33 nM.
For `CCCCCCN1CC[C@]23c4c5ccc(O)c4O[C@H]2c2[nH]c4ccccc4c2C[C@@]3(O)[C@H]1C5`, the results for the Ki in test [1], in test [2] and in test [3] were 4600 nM, 3100 nM and 26 nM, respectively.
For `CCCCN1CC[C@]23c4c5ccc(O)c4O[C@H]2c2[nH]c4ccccc4c2C[C@@]3(O)[C@H]1C5`, the Ki was 1300 nM in test [1], 900 nM in [2] and 8.4 nM in [3].
Consider `CCCCCN1CC[C@]23c4c5ccc(O)c4O[C@H]2c2[nH]c4ccccc4c2C[C@@]3(O)[C@H]1C5`, for which the Ki came out at 2800 nM in test [1], 2000 nM in test [2] and 16 nM in test [3].
Consider `C/C=C/CN1CC[C@]23c4c5ccc(O)c4O[C@H]2c2[nH]c4ccccc4c2C[C@@]3(O)[C@H]1C5`, for which the Ki in test [4] turned out to be 30 nM; in test [1], 1200 nM; in [5] it was 118 nM; in test [6], 0.68 nM; in test [2], 960 nM; in test [3], 7.4 nM. Also, the Ke was found to be 5500 nM in test [7] and 26 nM in [8]. In addition, the Inhibition in test [9] turned out to be 22%. For the same compound, in test [10], the inhibition at 0.1 µM turned out to be 12%.
Regarding `CC(C)CCN1CC[C@]23c4c5ccc(O)c4O[C@H]2c2[nH]c4ccccc4c2C[C@@]3(O)[C@H]1C5`, the Ki turned out to be 1300 nM in test [1], 670 nM in [2] and 4.8 nM in test [3].
As to `CCN1CC[C@]23c4c5ccc(O)c4O[C@H]2c2[nH]c4ccccc4c2C[C@@]3(O)[C@H]1C5`, the inhibition constant (Ki) was 3.2 nM in test [11]; 2500 nM in [1]; more than 1000 nM in test [5]; 3000 nM in test [2]; 290 nM in test [12]; 5 nM in test [3]. In addition, the Ke in test [7] is reported as 96 nM; in test [8] it was 9.6 nM. The compound also had an Inhibition in test [9] of 1.2%. In [10], this compound had an inhibition at 0.1 µM of 9%.
With `CCCCCCCN1CC[C@]23c4c5ccc(O)c4O[C@H]2c2[nH]c4ccccc4c2C[C@@]3(O)[C@H]1C5`, the Ki in [1] is 4600 nM; in test [2], more than 7000 nM; in [3] it was 79 nM.
For `Cl.Oc1ccc2c3c1O[C@H]1c4[nH]c5ccccc5c4C[C@@]4(O)[C@@H](C2)N(CC2CC2)CC[C@]314` [NALTRINDOLE HYDROCHLORIDE], the Ki came out at 4.7 nM in [5], 0.03 nM in [6], 30 nM in [2] and 0.22 nM in test [3]. This compound also registered an inhibition at 1 µM in test [13] of 16%. Further, the Ke in [7] is recorded as 43 nM; in test [8], 0.49 nM. This compound also gave an Inhibition in [9] of 18%.
`CN1CC[C@]23c4c5ccc(O)c4O[C@H]2c2[nH]c4ccccc4c2C[C@@]3(O)[C@H]1C5` [OXYMORPHINDOLE]: affinity in [1] was put at a Ki of 66 nM.
